TRPC6 act: mouse TRPC6 channel activators, primary screen, cell-based, HEK293, membrane potential dye; Short transient receptor potential channel 6 (Mus musculus), Q61143; HEK293-TRPC6 membrane potential dye fluorescence; active compounds read high; B-score at 10 µM; hit rate 0.13% among 310,000; AID 2550, 2010;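 active means B-score of the integrated fluorescence ratio above library mean plus 3 SD, and starting fluorescence ratio within library mean plus 5 SD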;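 further: higher score means more depolarization so channel activation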
TRPC4 PAM: positive allosteric modulators of TRPC4, primary screen, cell-based, mouse TRPC4beta, HEK293 mu-opioid, Fluo-4 calcium; Short transient receptor potential channel 4 (Mus musculus), Q9QUQ5; DAMGO EC20, Fluo-4 Ca2+ flux; active compounds read high; B-score at 10 µM; hit rate 0.42% among 310,000;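 active means B-score of calcium response area above 5 SD of library B-scores, with initial fluorescence ratio within 5 SD of library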;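 further: B-score of integrated fluorescence ratio over time as area under calcium response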
TRPC4 act: activators of mouse TRPC4 channel, primary screen, Fluo4 calcium, HEK293 TRPC4beta/mu-opioid cells; Fluo4 calcium fluorescence; active compounds read high; B-score at 10 µM; hit rate 0.49% among 310,000;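 active means B-score above 5 SD of library B-scores, and initial fluorescence ratio not above library mean plus 5 SD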;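 further: positive B-score marks a calcium rise read as TRPC4 activation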
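Assay system: HEK293 stable line with TRPC4beta plus mu-opioid receptor. Times: dye 45 min RT, read 110 s. Measured by: kinetic Fluo4 calcium fluorescence. Measure: B score of integrated ratio. Controls: assay buffer as low control, maximal DAMGO as high control.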
TRPC4 inh: inhibitors of mouse TRPC4 channel, primary screen, Fluo4 calcium, HEK293 TRPC4beta/mu-opioid cells; DAMGO-evoked Fluo4 calcium flux; active compounds read low; B-score at 10 µM; hit rate 0.39% among 300,000; Short transient receptor potential channel 4 (Mus musculus), Q9QUQ5; AID 2247, 2010;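 active means B-score over 3 SD under the library average, no early fluorescence shift, positive overall ratio signal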
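Assay system – HEK293 line stably carrying TRPC4beta and mu-opioid receptor · Doses – single dose · Detection – Fluo4 calcium-dye fluorescence, kinetic read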
TRPC6 inh: mouse TRPC6 channel inhibitors, primary screen, cell-based, HEK293, membrane potential dye. Short transient receptor potential channel 6 (Mus musculus), Q61143. ACh-evoked depolarization; active compounds read low. B-score at 10 µM. hit rate 1.1% among 310,000. AID 2553, 2010;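 active means B-score under library mean minus 3 SD, initial fluorescence not abnormally high, positive integrated signal ratio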;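 further: B-score derived from integrated fluorescence ratio over the kinetic read; more negative B-score means stronger inhibition of depolarization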
Numbers without * were called inactive; i = inactive. Rows were chosen to be rich in hits. Some 2.3% of all compounds tested hit in one or more screens of this group.

SMILES	TRPC6 act	TRPC4 PAM	TRPC4 act	TRPC4 inh	TRPC6 inh
Cc1ccc(CNC(=O)CSc2nc(=O)n3ccccc3n2)cc1	i	i	i	-6*	i
CCCC1NC(C(=O)O)Cc2c1[nH]c1ccccc21 (stereo unspecified)	i	i	i	-6*	i
Cc1ccc2c(C)c(C(=O)N(Cc3cccs3)C3CCS(=O)(=O)C3)oc2c1 (stereo unspecified)	i	i	61*	i	i
Cc1cc(C)c(S(=O)(=O)NCCCn2ccnc2)c(C)c1	i	i	68*	i	i
O=C(Cc1nc2ccccc2[nH]1)c1ccc([N+](=O)[O-])cc1	i	i	i	-6*	i
CC(=O)n1nc(-c2ccco2)nc1N	i	i	i	i	i
Cc1nc(SCc2ccc(C(=O)O)cc2)nc2c1CCCC2	i	i	i	i	i
O=C(N/N=C/c1ccsc1)c1ccc2ccccc2n1	i	17*	i	i	i
COc1ccc(C2=NOC(Cn3nc(C(=O)NCc4cccs4)cc3-c3ccccc3)C2)cc1 (stereo unspecified)	i	i	i	i	i
O=C(COc1ccc(Cl)cc1)Nc1ccc(C(=O)O)cc1NC(=O)COc1ccc(Cl)cc1	i	i	i	-6*	i
COC(=O)c1cc(C(=O)Nc2ccc(Cl)cn2)cc([N+](=O)[O-])c1	i	i	i	i	i
CC1CCCN(CCCNS(=O)(=O)c2cc(Br)cc3c2N(C(=O)C2CC2)CC3)C1 (stereo unspecified)	i	i	73*	i	i
O=c1c(C=NCCN2CCNCC2)c(-c2ccccc2)[nH]n1-c1ccc([N+](=O)[O-])cc1	i	i	i	i	-6.6*
O=[N+]([O-])c1cc(C(F)(F)F)ccc1NC1CCN(Cc2ccccc2)C1 (stereo unspecified)	i	50*	i	i	i
Cc1cc(C(=O)N/N=C\c2cc(C(C)(C)C)ccc2O)n[nH]1	i	i	i	-6*	i
COc1ccc(/C=N/NC(=O)CN2CCS(=O)(=O)CC2)cc1	i	i	i	i	i
COc1cccc(C(=O)NCCS(=O)(=O)N2CCOCC2)c1	i	i	i	i	i
COCCNc1cnn(-c2ccccc2)c(=O)c1Cl	i	i	i	i	i
CCOC(=O)c1c(N)sc(C(O)(C(F)(F)F)C(F)(F)F)c1-c1ccccc1	i	i	i	-7*	i
CCn1c(CNC(=O)COc2c(C)cccc2C)nnc1SCC(=O)Nc1nccs1	i	i	i	i	i
C=CCNC(=S)NNC(=O)c1ccc(OCCC)cc1	i	i	i	i	i
COc1cc(NC(=O)Cn2cnc3c(nc4n3CCCCC4)c2=O)cc(OC)c1OC	i	i	i	i	i
O=C(CCCO)NNc1c2ccccc2nc2ccccc12	i	i	i	i	i
CCCC1=C(C(=O)OCC)C(c2cc(Cl)cc(OC)c2OCC(=O)OCC)NC(=O)N1 (stereo unspecified)	i	22*	i	i	i
Cc1cccc(NC(=O)c2cc3c(=O)n4ccccc4nc3s2)c1	i	i	i	i	i
SMILES	TRPC6 act	TRPC4 PAM	TRPC4 act	TRPC4 inh	TRPC6 inh
COCCn1c(SCC(=O)N2CCCC2=O)nc2sc(C)c(C)c2c1=O	i	i	i	i	i
COc1cc(-c2noc(-c3cccs3)n2)cc(OC)c1OC	i	i	i	i	i
COC(=O)c1ccc(CSc2nc3ccccc3c(=O)n2CC(C)C)o1	i	i	i	-7*	i
CC(=O)Nc1cccc(Cl)c1C(=O)O	i	i	i	i	i
COC(=O)c1sc(NC(=O)c2cc(-c3ccccc3)nc3ccccc23)c(C#N)c1C	i	13*	i	i	i
CCNC(=O)CN(c1ccc(OC)c(OC)c1)S(=O)(=O)c1ccccc1	i	i	i	i	i

Screening data as filed in PubChem BioAssay.
